Experimental data from ChEMBL document CHEMBL1142626, “Insecticidal and mutagenic evaluation of two annonaceous acetogenins” (J Nat Prod, 2000).

What was measured:
Salmonella typhimurium [1] = assay: Mutagenic activity in Salmonella Typhimurium TA100 assessed as number of revertants at 50 ug/plate in absence of Wistar rat S9 liver homogenate; format: toxicity, organism-based; settings: salmonella enterica subsp. enterica serovar typhimurium
Procedure, shortened: (§1)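 Salmonella/microsome plate test, with or without S9 from livers of male Wistar rats (~200 g). Strain markers and spontaneous revertant counts were routinely verified. Revertants are reported as mean ± standard error of triplicate plates. Strain-specific positive controls were used, with 2-aminoanthracene for all strains when S9 was present.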

Salmonella typhimurium [2] = assay: Mutagenic activity in Salmonella Typhimurium TA100 assessed as number of revertants at 100 ug/plate in absence of Wistar rat S9 liver homogenate; format: toxicity, organism-based; settings: salmonella enterica subsp. enterica serovar typhimurium; procedure, shortened: as §1
Salmonella typhimurium [3] = assay: Mutagenic activity in Salmonella Typhimurium TA100 assessed as number of revertants at 0.01 ug/plate in presence of Wistar rat S9 liver homogenate; format: toxicity, organism-based, Liver S9 fraction; settings: salmonella enterica subsp. enterica serovar typhimurium; procedure, shortened: as §1
Salmonella typhimurium [4] = assay: Mutagenic activity in Salmonella Typhimurium TA100 assessed as number of revertants at 0.1 ug/plate in presence of Wistar rat S9 liver homogenate; format: toxicity, organism-based, Liver S9 fraction; settings: salmonella enterica subsp. enterica serovar typhimurium; procedure, shortened: as §1
Salmonella typhimurium [5] = assay: Mutagenic activity in Salmonella Typhimurium TA100 assessed as number of revertants at 1 ug/plate in presence of Wistar rat S9 liver homogenate; format: toxicity, organism-based, Liver S9 fraction; settings: salmonella enterica subsp. enterica serovar typhimurium; procedure, shortened: as §1
Salmonella typhimurium [6] = assay: Mutagenic activity in Salmonella Typhimurium TA100 assessed as number of revertants at 10 ug/plate in presence of Wistar rat S9 liver homogenate; format: toxicity, organism-based, Liver S9 fraction; settings: salmonella enterica subsp. enterica serovar typhimurium; procedure, shortened: as §1
Salmonella typhimurium [7] = assay: Mutagenic activity in Salmonella Typhimurium TA100 assessed as number of revertants at 20 ug/plate in presence of Wistar rat S9 liver homogenate; format: toxicity, organism-based, Liver S9 fraction; settings: salmonella enterica subsp. enterica serovar typhimurium; procedure, shortened: as §1
Salmonella typhimurium [8] = assay: Mutagenic activity in Salmonella Typhimurium TA100 assessed as number of revertants at 50 ug/plate in presence of Wistar rat S9 liver homogenate; format: toxicity, organism-based, Liver S9 fraction; settings: salmonella enterica subsp. enterica serovar typhimurium; procedure, shortened: as §1
Salmonella typhimurium [9] = assay: Mutagenic activity in Salmonella Typhimurium TA102 assessed as number of revertants at 0.01 ug/plate in absence of Wistar rat S9 liver homogenate; format: toxicity, organism-based; settings: salmonella enterica subsp. enterica serovar typhimurium; procedure, shortened: as §1
Salmonella typhimurium [10] = assay: Mutagenic activity in Salmonella Typhimurium TA102 assessed as number of revertants at 0.1 ug/plate in absence of Wistar rat S9 liver homogenate; format: toxicity, organism-based; settings: salmonella enterica subsp. enterica serovar typhimurium; procedure, shortened: as §1
Salmonella typhimurium [11] = assay: Mutagenic activity in Salmonella Typhimurium TA102 assessed as number of revertants at 1 ug/plate in absence of Wistar rat S9 liver homogenate; format: toxicity, organism-based; settings: salmonella enterica subsp. enterica serovar typhimurium; procedure, shortened: as §1
Salmonella typhimurium [12] = assay: Mutagenic activity in Salmonella Typhimurium TA102 assessed as number of revertants at 10 ug/plate in absence of Wistar rat S9 liver homogenate; format: toxicity, organism-based; settings: salmonella enterica subsp. enterica serovar typhimurium; procedure, shortened: as §1
Salmonella typhimurium [13] = assay: Mutagenic activity in Salmonella Typhimurium TA102 assessed as number of revertants at 20 ug/plate in absence of Wistar rat S9 liver homogenate; format: toxicity, organism-based; settings: salmonella enterica subsp. enterica serovar typhimurium; procedure, shortened: as §1
Salmonella typhimurium [14] = assay: Mutagenic activity in Salmonella Typhimurium TA102 assessed as number of revertants at 50 ug/plate in absence of Wistar rat S9 liver homogenate; format: toxicity, organism-based; settings: salmonella enterica subsp. enterica serovar typhimurium; procedure, shortened: as §1
Salmonella typhimurium [15] = assay: Mutagenic activity in Salmonella Typhimurium TA102 assessed as number of revertants at 100 ug/plate in absence of Wistar rat S9 liver homogenate; format: toxicity, organism-based; settings: salmonella enterica subsp. enterica serovar typhimurium; procedure, shortened: as §1
Salmonella typhimurium [16] = assay: Mutagenic activity in Salmonella Typhimurium TA102 assessed as number of revertants at 0.01 ug/plate in presence of Wistar rat S9 liver homogenate; format: toxicity, organism-based, Liver S9 fraction; settings: salmonella enterica subsp. enterica serovar typhimurium; procedure, shortened: as §1
Salmonella typhimurium [17] = assay: Mutagenic activity in Salmonella Typhimurium TA102 assessed as number of revertants at 1 ug/plate in presence of Wistar rat S9 liver homogenate; format: toxicity, organism-based, Liver S9 fraction; settings: salmonella enterica subsp. enterica serovar typhimurium; procedure, shortened: as §1
Salmonella typhimurium [18] = assay: Mutagenic activity in Salmonella Typhimurium TA102 assessed as number of revertants at 10 ug/plate in presence of Wistar rat S9 liver homogenate; format: toxicity, organism-based, Liver S9 fraction; settings: salmonella enterica subsp. enterica serovar typhimurium; procedure, shortened: as §1
Salmonella typhimurium [19] = assay: Mutagenic activity in Salmonella Typhimurium TA102 assessed as number of revertants at 20 ug/plate in presence of Wistar rat S9 liver homogenate; format: toxicity, organism-based, Liver S9 fraction; settings: salmonella enterica subsp. enterica serovar typhimurium; procedure, shortened: as §1
Salmonella typhimurium [20] = assay: Mutagenic activity in Salmonella Typhimurium TA102 assessed as number of revertants at 50 ug/plate in presence of Wistar rat S9 liver homogenate; format: toxicity, organism-based, Liver S9 fraction; settings: salmonella enterica subsp. enterica serovar typhimurium; procedure, shortened: as §1
Salmonella typhimurium [21] = assay: Mutagenic activity in Salmonella Typhimurium TA102 assessed as number of revertants at 100 ug/plate in presence of Wistar rat S9 liver homogenate; format: toxicity, organism-based, Liver S9 fraction; settings: salmonella enterica subsp. enterica serovar typhimurium; procedure, shortened: as §1
Salmonella typhimurium [22] = assay: Bactericidal activity against Salmonella Typhimurium TA98 assessed as viability after 24 hrs in absence of Wistar rat S9 liver homogenate; format: functional, organism-based; settings: Salmonella enterica subsp. enterica serovar Typhimurium
Procedure, shortened: (§2)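 Viability assay: test solution or DMSO was mixed with diluted overnight culture and phosphate buffer (no S9) in top agar with histidine/biotin. The mixture was spread on nutrient agar and incubated 24 h at 37 °C. Colonies were counted to give viable bacteria per mL; positive and negative controls included; triplicate.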

Salmonella typhimurium [23] = assay: Bactericidal activity against Salmonella Typhimurium TA100 assessed as viability after 24 hrs in absence of Wistar rat S9 liver homogenate; format: functional, organism-based; settings: Salmonella enterica subsp. enterica serovar Typhimurium; procedure, shortened: as §2
Salmonella typhimurium [24] = assay: Bactericidal activity against Salmonella Typhimurium TA102 assessed as viability after 24 hrs in absence of Wistar rat S9 liver homogenate; format: functional, organism-based; settings: Salmonella enterica subsp. enterica serovar Typhimurium; procedure, shortened: as §2
Salmonella typhimurium [25] = assay: Mutagenic activity in Salmonella Typhimurium TA98 assessed as number of revertants at 0.01 ug/plate in absence of Wistar rat S9 liver homogenate; format: toxicity, organism-based; settings: salmonella enterica subsp. enterica serovar typhimurium; procedure, shortened: as §1

## CCCCCCCCCCCC[C@@H](O)[C@H]1CC[C@H]([C@H](O)CCCC[C@H](O)CCCCC[C@@H](O)CC2=CC(C)OC2=O)O1 (stereo not given in full) [ANNONACIN]
Salmonella typhimurium [1]
  Activity: 85
Salmonella typhimurium [2]
  Activity: 68
Salmonella typhimurium [3]
  Activity: 135
Salmonella typhimurium [4]
  Activity: 139
Salmonella typhimurium [5]
  Activity: 140
Salmonella typhimurium [6]
  Activity: 145
Salmonella typhimurium [7]
  Activity: 139
Salmonella typhimurium [8]
  Activity: 99
Salmonella typhimurium [9]
  Activity: 328
Salmonella typhimurium [10]
  Activity: 296
Salmonella typhimurium [11]
  Activity: 277
Salmonella typhimurium [12]
  Activity: 221
Salmonella typhimurium [13]
  Activity: 204
Salmonella typhimurium [14]
  Activity: 169
Salmonella typhimurium [15]
  Activity: 126
Salmonella typhimurium [16]
  Activity: 443
Salmonella typhimurium [17]
  Activity: 429
Salmonella typhimurium [18]
  Activity: 430
Salmonella typhimurium [19]
  Activity: 432
Salmonella typhimurium [20]
  Activity: 430
Salmonella typhimurium [21]
  Activity: 437
Salmonella typhimurium [22]
  Activity: Non-toxic
Salmonella typhimurium [23]
  Activity: Non-toxic
Salmonella typhimurium [24]
  Activity: Non-toxic
Salmonella typhimurium [25]
  Activity: 33
